Entries after “also recorded” stand apart in the source; their conditions may differ. Read-outs that look alike come from different tables or passages of the source.
Legend:
[1] = system: a Helminthosporium species; experiment: Antifungal activity, a Helminthosporium species; format: cell-based; conditions: in words
In short: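 Mycelial disk-diffusion assay on potato dextrose agar. After the colony developed, sterile paper disks (0.625 cm) were placed 1 cm from the colony rim. Each disk received test peptide (60 μg or 300 μg) in 20 mM PBS, pH 6.0, and buffer served as the control. Plates were incubated at 23 °C for 72 h and scored for crescents of inhibition around the disks.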

fungal species [2] = experiment: Antifungal activity, fungal species in general or not specified; format: cell-based; conditions: for antifungal activity: in words
HIV-1 integrase [3] = experiment: HIV-1 integrase inhibition; format: biochemical; conditions: data not shown
Valsa mali = experiment: Antifungal activity, mycelial growth inhibition, Valsa mali; format: cell-based; conditions: read-out: IC50 of antifungal activity; potato dextrose agar, 23 °C, 72 h; 50% reduction in area of mycelial colony
In short: (§1)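 Four doses of test peptide were mixed separately into potato dextrose agar at 45 °C and poured into small plates. Each plate then received an equal amount of mycelia, with a buffer-only control. After 72 h at 23 °C, colony area was measured. % inhibition = reduction in colony area relative to the control. IC50 was read from the % reduction versus concentration plot at 50% reduction.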

[4] = Thermal and pH stability of antifungal activity; format: physicochemical; conditions: for thermostability: antifungal activity after thermal pretreatment
In short: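 Test peptide was pretreated at 0–100 °C for 10 min or at pH 0–3 and 10–14 for 30 min. Ions were also tested. Residual antifungal activity was then measured by the paper-disk assay on potato dextrose agar (2 μg peptide per disk, buffer control disk, 23 °C, 72 h), scoring inhibition crescents.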

tumor cells [5] = experiment: Antiproliferative activity on tumor cells, line not specified; format: cell-based; conditions: in words
In short: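 MCF-7 breast cancer and HepG2 hepatoma cells were suspended in RPMI at 2 × 10^4 cells/ml, seeded and incubated for 24 h. Graded concentrations of test peptide in complete RPMI were added for 72 h. MTT (5 mg/ml stock in PBS) was added for 4 h, plates were centrifuged, formazan was dissolved in DMSO and absorbance read at 590 nm.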

trypsin [6] = experiment: Trypsin-inhibitory activity; format: biochemical
[7] = system: HIV-1 reverse transcriptase; experiment: HIV-1 reverse transcriptase inhibitory activity; format: biochemical; conditions: in words
Fusarium oxysporum [8] = experiment: Antifungal activity, mycelial growth inhibition, Fusarium oxysporum; format: cell-based
In short: as §1

[9] = system: severe acute respiratory syndrome (SARS) coronavious (CoV) protease; format: biochemical
mouse splenocytes [10] = experiment: Mitogenic activity; format: cell-based; conditions: data not shown; Con A positive control
[11] = system: Mycosphaerella arachidicola; experiment: Antifungal activity, mycelial growth inhibition, Mycosphaerella arachidicola; format: cell-based
In short: as §1

Helminthosporium maydis = experiment: Antifungal activity, mycelial growth inhibition, Helminthosporium maydis; format: cell-based; conditions: read-out: IC50 of antifungal activity; potato dextrose agar, 23 °C, 72 h; 50% reduction in area of mycelial colony
In short: as §1

tumor cells [12] = conditions: in words; cited from earlier work
fungal species [13] = conditions: in words; cited from earlier work
[14] = system: breast cancer MCF-7 cell line; conditions: read-out: IC50, antiproliferative activity; cited from earlier work
hepatoma HepG2 cell line = conditions: read-out: IC50, antiproliferative activity; cited from earlier work
[15] = system: Mycosphaerella arachidicola; conditions: in words; cited from earlier work
mouse splenocytes [16] = conditions: toward mouse splenocytes; cited from earlier work
[17] = system: a Helminthosporium species; conditions: in words; cited from earlier work
HIV-1 integrase [18] = conditions: cited from earlier work
[19] = system: severe acute respiratory syndrome (SARS) coronavious (CoV) protease; conditions: cited from earlier work
[20] = system: HIV-1 reverse transcriptase; conditions: cited from earlier work
Fusarium oxysporum [21] = conditions: in words; cited from earlier work
trypsin [22] = conditions: in words; cited from earlier work
[23] = read-out: IC50 of antifungal activity, potato dextrose agar, 23 °C, 72 h, 50% reduction in area of mycelial colony

For “PEGPFQGPKATKPGDLAXQTWGGWXGQTPKY [kale antifungal peptide]”, the “antifungal activity toward a Helminthosporium species” value [1] was “antifungal activity toward F. oxysporum, M. arachidicola and a Helminthosporium species”, the “antifungal potency compared with other antifungal proteins” value (fungal species [2]; compared with antifungal proteins of refs 31, 32, 40) was “more potent than that of the antifungal proteins” and the antifungal activity (fungal species [2]) was “broad spectrum of antifungal activity; also recorded: exhibit antifungal activity”. The antifungal activity (fungal species [2]; listed as antifungal peptide) was “stable and broad-spectrum antifungal activity”, the “HIV-1 integrase inhibitory activity” value (HIV-1 integrase [3]) was “devoid of” and the IC50 (Valsa mali) was 150 nM. The pH stability ([4]; antifungal activity after pH pretreatment, in words) was “remarkable thermostability and pH stability”, the thermostability ([4]; in words) was “remarkable thermostability” and the thermostability ([4]; in words, listed as antifungal peptide) was “pronounced thermostability”. The “acid pH range after which antifungal activity was retained” value ([4]; pH, pretreatment 30 min, tested pH 0–3, paper disk assay, 2 μg peptide per disk) was 2–3, the antiproliferative activity (tumor cells [5]) was “demonstrated antiproliferative activity; also recorded: antiproliferative activity toward tumor cells; also recorded: potent antiproliferative” and the “trypsin inhibitory activity toward BAEE” value (trypsin [6]; BAEE as substrate, tested up to 50 μM, detailed data not shown) was “lacked trypsin inhibitory activity”. The “trypsin inhibitory activity toward casein” value (trypsin [6]; casein as substrate, tested up to 10 μM, detailed data not shown) was “lacked trypsin inhibitory activity”, the trypsin inhibitory activity (trypsin [6]; substrate not specified, in words) was “did not exhibit trypsin inhibitory activity” and the “HIV-1 reverse transcriptase inhibitory activity” value [7] was “HIV-1 reverse transcriptase inhibitory activity; also recorded: potent antiproliferative and HIV-1 reverse transcriptase inhibitory activities”. For the same sequence, the “antifungal activity toward F. oxysporum” value (Fusarium oxysporum [8]; in words) was “antifungal activity toward F. oxysporum”, the IC50 (Fusarium oxysporum [8]; [23]) was 4300 nM and the “SARS proteinase inhibitory activity” value [9] was “devoid of”. The mitogenic activity (mouse splenocytes [10]) was “devoid of mitogenic activity”, the “antifungal activity toward M. arachidicola” value ([11]; in words) was “antifungal activity toward F. oxysporum, M. arachidicola” and the IC50 [11, 23] was 2400 nM. For the same sequence, the IC50 (Helminthosporium maydis) was 2100 nM.

In the case of “ALSCGTVSGNLAACAGYV [B. campestris antifungal peptide]”, the “antiproliferative activity toward tumor cells” value (tumor cells [12]) is given as “antiproliferative activity toward tumor cells”, the antifungal activity (fungal species [13]) is given as “with antifungal activity” and the IC50 [14] is given as 1600 nM. The IC50 (hepatoma HepG2 cell line) was 5800 nM, the “antifungal activity toward M. arachidicola” value [15] was “antifungal activity toward F. oxysporum, M. arachidicola” and the mitogenic activity (mouse splenocytes [16]) was “devoid of mitogenic activity toward mouse splenocytes”. The “antifungal activity toward a Helminthosporium species” value [17] was “antifungal activity toward F. oxysporum, M. arachidicola and a Helminthosporium species”, the “HIV-1 integrase inhibitory activity” value (HIV-1 integrase [18]) was “Neither kale nor B. campestris antifungal peptide demonstrated HIV-1 integrase inhibitory” and the “SARS proteinase inhibitory activity” value [19] was “Neither kale nor B. campestris antifungal peptide demonstrated HIV-1 integrase inhibitory and SARS proteinase inhibitory activities”. The “HIV-1 reverse transcriptase inhibitory activity” value ([20]; in words) was “HIV-1 reverse transcriptase inhibitory activity”, the IC50 ([20]; read-out: IC50, HIV-1 reverse transcriptase inhibitory activity) was 4000 nM and the “antifungal activity toward F. oxysporum” value (Fusarium oxysporum [21]) was “antifungal activity toward F. oxysporum”.

For “SECLKEYGGDVGFGFCAPRIYPSFCVQRC [Brassica napus trypsin inhibitor]”, the trypsin inhibitory activity (trypsin [22]) is given as “manifest trypsin inhibitory activity”.

Reference: publication PMC7115674 (Peptides, 2008)
